Data: ChEMBL document CHEMBL3244012, “Guanylhydrazones with potential antileukemic activity. 2. Synthesis and structure-activity relationships of analogues of 4,4'-diacetyl-N,N'-diphenylurea bis(guanylhydrazone)” (J Med Chem, 1978)

Experiments:
TA3 = test: Cytotoxicity against mouse TA3 cells assessed as growth inhibition after 3 days; format: functional; details: TA3, 72 h, read-out: ID50 (the source's name)
Summary of the method: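 Mouse mammary adenocarcinoma TA-3 cells grown in stationary tubes in RPMI 1640 with 10% horse serum; 50 000 cells inoculated with compound in medium, incubated upright 3 days. Growth read by protein assay; control growth six- to tenfold. Five tubes per concentration; inhibitory compounds retested at least twice. ID50 = 50% inhibitory concentration, between-test variation within ±10%.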

L1210 = test: Antitumor activity against mouse L1210 cells allografted in DBA/2J mouse assessed as survival at 30 mg/kg, ip dosed once daily on days 1 to 3 (reference value: 8.2 +/- 1.1 days); format: functional; details: route intraperitoneal
[1] = molecular target: T1, DNA polymerase alpha catalytic subunit (Mus musculus) (UniProt P33609); test: Inhibition of DNA polymerase alpha isolated from mouse L1210 cells assessed as reduction in DNA synthesis by cell-free system based assay
T1 sequence (whole entry): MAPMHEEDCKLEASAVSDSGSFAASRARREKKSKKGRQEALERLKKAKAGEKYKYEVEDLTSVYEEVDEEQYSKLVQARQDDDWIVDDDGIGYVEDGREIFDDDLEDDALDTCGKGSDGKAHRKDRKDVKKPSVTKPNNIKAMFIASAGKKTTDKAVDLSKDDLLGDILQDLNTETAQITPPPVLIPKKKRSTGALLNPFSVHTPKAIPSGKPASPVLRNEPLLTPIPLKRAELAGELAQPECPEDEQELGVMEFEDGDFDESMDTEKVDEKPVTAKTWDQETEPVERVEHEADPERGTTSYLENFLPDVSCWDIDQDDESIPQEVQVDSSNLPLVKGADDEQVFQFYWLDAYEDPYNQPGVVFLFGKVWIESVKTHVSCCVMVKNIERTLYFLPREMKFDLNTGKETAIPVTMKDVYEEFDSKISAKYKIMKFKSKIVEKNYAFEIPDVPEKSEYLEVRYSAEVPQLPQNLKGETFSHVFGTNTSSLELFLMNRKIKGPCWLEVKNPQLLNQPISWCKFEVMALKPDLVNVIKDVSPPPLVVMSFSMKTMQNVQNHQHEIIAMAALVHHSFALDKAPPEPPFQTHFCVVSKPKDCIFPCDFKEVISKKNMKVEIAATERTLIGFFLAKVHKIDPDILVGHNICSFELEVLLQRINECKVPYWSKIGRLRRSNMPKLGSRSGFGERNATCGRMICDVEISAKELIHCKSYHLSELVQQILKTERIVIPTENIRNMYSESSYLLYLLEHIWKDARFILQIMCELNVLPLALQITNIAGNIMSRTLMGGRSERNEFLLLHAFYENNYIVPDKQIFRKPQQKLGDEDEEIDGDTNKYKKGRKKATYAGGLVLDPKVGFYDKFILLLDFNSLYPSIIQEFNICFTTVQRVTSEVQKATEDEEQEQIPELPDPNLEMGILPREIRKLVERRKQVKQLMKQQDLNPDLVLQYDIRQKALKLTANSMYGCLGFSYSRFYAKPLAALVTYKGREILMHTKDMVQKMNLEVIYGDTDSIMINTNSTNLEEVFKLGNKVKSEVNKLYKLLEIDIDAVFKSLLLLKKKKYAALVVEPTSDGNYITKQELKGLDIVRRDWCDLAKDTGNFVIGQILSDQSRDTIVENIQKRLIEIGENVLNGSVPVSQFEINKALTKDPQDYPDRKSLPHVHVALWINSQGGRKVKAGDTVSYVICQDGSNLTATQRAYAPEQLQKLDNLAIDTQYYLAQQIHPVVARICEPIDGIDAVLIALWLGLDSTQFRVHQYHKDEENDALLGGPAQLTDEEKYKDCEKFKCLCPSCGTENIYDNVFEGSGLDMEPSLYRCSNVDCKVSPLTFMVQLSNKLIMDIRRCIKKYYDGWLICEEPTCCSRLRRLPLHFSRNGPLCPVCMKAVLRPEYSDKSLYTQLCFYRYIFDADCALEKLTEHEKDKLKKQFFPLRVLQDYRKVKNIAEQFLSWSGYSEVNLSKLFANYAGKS
Summary of the method: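 DNA polymerase α taken as a crude extract of mouse L1210 leukemia cells, assayed in a Bollum-type cell-free DNA synthesis system. Compounds added at different concentrations to the assay mixture before enzyme; initial reaction velocity measured.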

[2] = Solubility in aqueous solvents; format: physicochemical; details: buffer

| Structure (SMILES) | IC50 (TA3) | Survival (L1210) | inhibitory concentration [1] | solubility [2] |
| --- | --- | --- | --- | --- |
| Br.Br.C/C(=N\NC(=N)N)c1ccc(CNC(=O)NCc2ccc(/C(C)=N/NC(=N)N)cc2)cc1 | 90 µM | 10.7 days |  |  |
| C/C(=N\NC(=N)N)c1ccc(NC(=O)Nc2ccc(/C(C)=N/NC(=N)N)cn2)cc1 | 7 µM | 11.3 days |  |  |
| Br.Br.C/C(=N\NC(=N)N)c1ccc(NC(=O)N(C)c2ccc(/C(C)=N/NC(=N)N)cc2)cc1 | 180 µM | 14.3 days | 80 µM |  |
| C/C(=N\NC(=N)N)c1ccc(N(C)C(=O)N(C)c2ccc(/C(C)=N/NC(=N)N)cc2)cc1 | 100 µM | 1.7 days | 310 µM |  |
| C/C(=N\NC(=N)N)c1ccc(NC(=O)Oc2ccc(/C(C)=N/NC(=N)N)cc2)cc1 | 180 µM |  | 170 µM |  |
| C/C(=N/NC(N)=S)c1ccc(NC(=O)Nc2ccc(/C(C)=N/NC(N)=S)cc2)cc1 |  |  |  | Insoluble |
| C/C(=N\O)c1ccc(NC(=O)Nc2ccc(/C(C)=N/O)cc2)cc1 |  |  |  | Insoluble |
| Br.Br.C/C(=N/NC(=N)N)c1ccc(CNC(=O)N(Cc2ccc(/C(C)=N/NC(=N)N)cc2)N=O)cc1 | > 100 µM | 10.5 days | 230 µM |  |
| Br.Br.C/C(=N/NC(=N)N)c1ccc(NC(=O)NCc2ccc(/C(C)=N/NC(=N)N)cc2)cc1 | 20 µM | 23 days | 110 µM |  |
| C/C(=N\NC(=N)N)c1ccc(NC(=O)Nc2ccc(/C(C)=N/NC(=N)N)cn2)nc1 | 7 µM | 11 days | 160 µM |  |
| C/C(=N/NC(=N)N[N+](=O)[O-])c1ccc(NC(=O)Nc2ccc(/C(C)=N\NC(=N)N[N+](=O)[O-])cc2)cc1 |  |  |  | Insoluble |
| C/C(=N\NC(=N)N)c1ccc(NC(=O)Nc2ccc(/C(C)=N/NC(=N)N)cc2)cc1 | 6 µM |  | 60 µM |  |
